According to ChEMBL document CHEMBL1157729, “Structure-activity relationship and mechanism of action studies of manzamine analogues for the control of neuroinflammation and cerebral infections” (J Med Chem, 2010):
Values after ≈ are worked out from the molar mass of the structure shown.

Key:
[1] = tested on: Vero; experiment: Cytotoxicity against african green monkey Vero cells up to 4.6 ug/mL after 48 hrs by neutral red assay; type: cell-based; conditions: chlorocebus sabaeus
Procedure, shortened: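 Vero cells were seeded at 25,000 cells/well and incubated for 24 h, then exposed to serially diluted samples for 48 h. Viable cells were counted by Neutral Red assay, with doxorubicin as positive control. IC50 was taken from dose-response curves.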

[2] = tested on: Mycobacterium tuberculosis; experiment: Antimycobacterial activity against Mycobacterium tuberculosis H37Rv; type: functional, organism-based
[3] = tested on: Plasmodium falciparum; experiment: Antiplasmodial activity against chloroquine-sensitive Plasmodium falciparum D6 after 72 hrs by LDH assay; type: functional, organism-based
[4] = tested on: Candida albicans; experiment: Antifungal activity against Candida albicans ATCC 90028; type: functional, organism-based
Procedure, shortened: (§1)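 Broth microdilution per modified CLSI method; samples serially diluted in 20% DMSO/saline, tested in duplicate; inocula set by OD630 of suspensions in incubation broth; growth read at 630 nm before and after incubation; amphotericin B drug control.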

[5] = tested on: Mycobacterium intracellulare; experiment: Antimycobacterial activity against Mycobacterium intracellular ATCC 23068; type: functional, organism-based
Procedure, shortened: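 Modified Franzblau method; samples serially diluted in 20% DMSO/saline, tested in duplicate; inoculum set by OD630; fluorescence read at 544ex/590em before and after incubation; ciprofloxacin drug control.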

[6] = tested on: Cryptococcus neoformans; experiment: Antifungal activity against Cryptococcus neoformans ATCC 90113; type: functional, organism-based; procedure, shortened: as §1
[7] = tested on: Plasmodium falciparum; experiment: Antiplasmodial activity against chloroquine-resistant Plasmodium falciparum W2 after 72 hrs by LDH assay; type: functional, organism-based
[8] = Antineuroinflammatory activity in LPS-stimulated rat neonatal microglia assessed as inhibition of PMA-induced TXB2 production preincubated 15 mins prior to PMA challenge measured after 70 mins; type: functional, cell-based
[9] = Antineuroinflammatory activity in LPS-stimulated rat neonatal microglia assessed as inhibition of PMA-induced superoxide anion production preincubated 15 mins prior to PMA challenge measured after 70 mins; type: functional, cell-based
[10] = Antineuroinflammatory activity in LPS-stimulated rat neonatal microglia assessed as drug level causing 50% PMA-induced LDH release preincubated 15 mins prior to PMA challenge measured after 70 mins; type: functional
Procedure, shortened: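 Neonatal rat microglia (2 × 10^5/well) primed with E. coli LPS 0.3 ng/mL for 17 h at 35.9 °C, washed with HBSS, given compound (0.01–10 μM) or DMSO 15 min, then PMA 1 μM; LDH read spectrophotometrically after 70 min; LDH50 relative to Triton X-100 (0.1%) release; duplicates.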

[11] = Plasmodium falciparum, D6, 72 h, read-out: IC50
[12] = Plasmodium falciparum, W2, 72 h, read-out: IC50

SMILES	Activity [1]	MIC [2]	IC50 [3, 11]	IC50 [4]	IC50 [5]	IC50 [6]	IC50 [3]	IC50 [7]	IC50 [7, 12]	IC50 [8]	IC50 [9]	Activity [10]
CC[C@@]1(O)CCCN2[C@@H](CC1)C[C@]13CN4CCCC/C=C\CC[C@](O)(C=C(c5nccc6c5[nH]c5c(O)cccc56)[C@@H]1CC4)[C@H]23	Non-toxic	1.9 µg/mL (≈ 3.11 µM)	0.077 µg/mL (≈ 0.126 µM)	2.5 µg/mL (≈ 4.09 µM)	0.25 µg/mL (≈ 0.409 µM)	6 µg/mL (≈ 9.82 µM)						
Oc1cccc2c1[nH]c1c(C3=C[C@@]4(O)CC/C=C\CCCCN5CC[C@@H]3[C@]3(C[C@@H]6CC[C@H](O)CCCN6[C@H]34)C5)nccc12	Non-toxic	1.7 µg/mL (≈ 2.92 µM)		15 µg/mL (≈ 25.7 µM)	1.5 µg/mL (≈ 2.57 µM)	10 µg/mL (≈ 17.2 µM)	Not Active	Not Active				
COC(=O)CCCCn1c2ccccc2c2ccnc(C3=C[C@@]4(O)CC/C=C\CCCCN5CC[C@@H]3[C@]3(C[C@@H]6/C=C\C(=O)CCCN6[C@H]34)C5)c21	Non-toxic		2 µg/mL (≈ 2.95 µM)	> 20 µg/mL	20 µg/mL (≈ 29.5 µM)	15 µg/mL (≈ 22.2 µM)			2 µg/mL (≈ 2.95 µM)			
O=C1CC[C@H]2C[C@]34CN5CCCC/C=C\CC[C@](O)(C=C(c6nccc7c6[nH]c6c(O)cccc67)[C@@H]3CC5)[C@@H]4N2CC/C1=C/c1ccc(F)cc1	Non-toxic			> 20 µg/mL	> 20 µg/mL	> 20 µg/mL	Not Active	Not Active				
COc1ccc(/C=C2/CCN3[C@@H](CCC2=O)C[C@]24CN5CCCC/C=C\CC[C@](O)(C=C(c6nccc7c6[nH]c6c(O)cccc67)[C@@H]2CC5)[C@H]34)cc1OC	Non-toxic	> 64 µg/mL		> 20 µg/mL	> 20 µg/mL	> 20 µg/mL	Not Active	Not Active				
O=C1CC[C@H]2C[C@]34CN5CCCC/C=C\CC[C@](O)(C=C(c6nccc7c6[nH]c6c(O)cccc67)[C@@H]3CC5)[C@@H]4N2CC/C1=C/c1c(Cl)cccc1Cl	Non-toxic	> 64 µg/mL		> 20 µg/mL	> 20 µg/mL	> 20 µg/mL	Not Active	Not Active				
CC(=O)Oc1cccc2c1[nH]c1c(C3=C/C4=C/C/C=C\CCCCN5CC[C@@H]3[C@]3(C[C@@H]6/C=C\CCCCN6[C@@H]43)C5)nccc12		> 64 µg/mL	2.5 µg/mL (≈ 4.25 µM)	> 20 µg/mL	10 µg/mL (≈ 17 µM)	> 20 µg/mL			3.8 µg/mL (≈ 6.45 µM)			
COc1ccc(/C=C2/CCN3[C@@H](CCC2=O)C[C@]24CN5CCCC/C=C\CC[C@](O)(C=C(c6nccc7c6[nH]c6c(O)cccc67)[C@@H]2CC5)[C@H]34)cc1	Non-toxic	> 64 µg/mL		> 20 µg/mL	> 20 µg/mL	> 20 µg/mL	Not Active	Not Active				
N/N=C1/CCCN2[C@@H](CC1)C[C@]13CN4CCCC/C=C\CC[C@](O)(C=C(c5nccc6c5[nH]c5c(O)cccc56)[C@@H]1CC4)[C@H]23	Non-toxic	1.9 µg/mL (≈ 3.19 µM)		> 20 µg/mL	0.09 µg/mL (≈ 0.151 µM)	1 µg/mL (≈ 1.68 µM)			0.038 µg/mL (≈ 0.0639 µM)			
O=C1CC[C@H]2C[C@]34CN5CCCC/C=C\CC[C@](O)(C=C(c6nccc7c6[nH]c6c(O)cccc67)[C@@H]3CC5)[C@@H]4N2CC/C1=C/c1ccc([N+](=O)[O-])cc1	Non-toxic	> 64 µg/mL		> 20 µg/mL	> 20 µg/mL	> 20 µg/mL	Not Active	Not Active				
CCCCCCCCCCCCn1c2ccccc2c2ccnc(C3=C[C@@]4(O)CC/C=C\CCCCN5CC[C@@H]3[C@]3(C[C@@H]6/C=C\CCCCN6[C@H]34)C5)c21	Non-toxic			> 20 µg/mL	> 20 µg/mL	> 20 µg/mL	Not Active	Not Active				
COc1cccc(/C=C2/CCN3[C@@H](CCC2=O)C[C@]24CN5CCCC/C=C\CC[C@](O)(C=C(c6nccc7c6[nH]c6c(O)cccc67)[C@@H]2CC5)[C@H]34)c1	Non-toxic	> 64 µg/mL		> 20 µg/mL	> 20 µg/mL	> 20 µg/mL	Not Active	Not Active				
O=C1CC[C@H]2C[C@]34CN5CCCC/C=C\CC[C@](O)(C=C(c6nccc7c6[nH]c6c(O)cccc67)[C@@H]3CC5)[C@@H]4N2CC/C1=C/c1ccc(Br)cc1	Non-toxic	> 64 µg/mL		> 20 µg/mL	> 20 µg/mL	> 20 µg/mL	Not Active	Not Active				
[O-][N+]12CCCC/C=C\CC[C@]3(O)C=C(c4nccc5c4[nH]c4ccccc45)[C@H](CC1)[C@]1(C[C@@H]4/C=C\CCCC[N@+]4([O-])[C@H]13)C2	Non-toxic			> 20 µg/mL	10 µg/mL (≈ 17.2 µM)	> 20 µg/mL						
O=[N+]([O-])c1cccc2c1[nH]c1c(C3=C[C@@]4(O)CC/C=C\CCCCN5CC[C@@H]3[C@]3(C[C@@H]6/C=C\CCCCN6[C@H]34)C5)nccc12 [8-NITROMANZAMINE A]	Non-toxic		0.31 µg/mL (≈ 0.522 µM)	> 20 µg/mL	0.25 µg/mL (≈ 0.421 µM)	4 µg/mL (≈ 6.74 µM)			0.41 µg/mL (≈ 0.691 µM)			
O[C@]12C=C(c3nccc4c3[nH]c3ccccc34)[C@@H]3CCN(CCCC/C=C\CC1)C[C@@]31C[C@@H]3CCCCCCN3[C@H]12 [32,33-DIHYDROMANZAMINE A]		66 µg/mL (≈ 120 µM)		9.5 µg/mL (≈ 17.2 µM)	0.6 µg/mL (≈ 1.09 µM)	1.5 µg/mL (≈ 2.72 µM)			1.8 µg/mL (≈ 3.27 µM)			
C[C@@H]1[C@H](O)[C@@H](C)/C=C/C=C/C=C/C=C/C=C/C=C/C=C/[C@H](O[C@@H]2O[C@H](C)[C@@H](O)[C@H](N)[C@@H]2O)C[C@@H]2O[C@](O)(C[C@@H](O)C[C@@H](O)[C@H](O)CC[C@@H](O)C[C@@H](O)CC(=O)O[C@H]1C)C[C@H](O)[C@H]2C(=O)O [AMPHOTERICIN B]				0.2 µg/mL (≈ 0.216 µM)								
C1=C(c2nccc3c2[nH]c2ccccc23)[C@@H]2CCN3CCCC/C=C\C/C=C/1[C@@H]1N4CCCC/C=C\[C@H]4C[C@@]12C3 [DEHYDROMANZAMINE A]		46 µg/mL (≈ 86.7 µM)	0.12 µg/mL (≈ 0.226 µM)	9.5 µg/mL (≈ 17.9 µM)	0.4 µg/mL (≈ 0.754 µM)	4.5 µg/mL (≈ 8.48 µM)			2.2 µg/mL (≈ 4.14 µM)			
O=CC1=C[C@@]2(O)CC/C=C\CCCCN3CC[C@@H]1[C@]1(C[C@@H]4/C=C\CCCCN4[C@H]12)C3 [IRCINAL]										330 nM	> 10000 nM	4.6 µM
O=C1CCCN2[C@@H](CC1)C[C@]13CN4CCCC/C=C\CC[C@](O)(C=C(c5nccc6c5[nH]c5c(O)cccc56)C1CC4)[C@H]23 (some centres not stated) [MANZAMINE F]				15 µg/mL (≈ 25.8 µM)								
CO[C@H]1/C=C/O[C@@]2(C)Oc3c(C)c(O)c4c(O)c(c(/C=N/N5CCN(C)CC5)c(O)c4c3C2=O)NC(=O)/C(C)=C\C=C\[C@H](C)[C@H](O)[C@@H](C)[C@@H](O)[C@@H](C)[C@H](OC(C)=O)[C@@H]1C [RIFAMPIN]		0.09 µg/mL (≈ 0.109 µM)										
